From publication PMC6598221 (Saudi Pharmaceutical Journal : SPJ, 2019) come the findings set out here.

The assay deals with trypsin from porcine pancreas (Sus scrofa, UniProt P00761). Nature of the assay: trypsin inhibition assay. It counts as biochemical. In short, it runs like this:
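Porcine pancreatic trypsin. Test compound stock diluted twofold in 50 mM Tris buffer (20 mM CaCl2, pH 8.2). Trypsin and BAPNA added at final 40 and 160 µg/mL, incubated at 37 °C for 12 min, stopped with 30% acetic acid, A410 read. IC50 derived from % inhibition. Caffeic and tannic acids were reference inhibitors. Means ± standard errors; one-way ANOVA with Tukey's test, p < 0.05.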

trypsin from porcine pancreas, sequence (P00761 9-231): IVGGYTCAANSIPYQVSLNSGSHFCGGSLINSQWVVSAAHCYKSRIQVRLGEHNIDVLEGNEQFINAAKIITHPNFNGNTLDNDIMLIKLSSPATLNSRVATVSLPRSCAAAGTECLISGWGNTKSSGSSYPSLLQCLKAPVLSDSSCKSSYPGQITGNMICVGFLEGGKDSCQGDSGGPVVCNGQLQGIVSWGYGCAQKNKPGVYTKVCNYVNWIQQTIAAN

tannic acid registered an IC50 trypsin inhibition of 75.66 µg/mL.

One may read the IC50 as the midpoint of a concentration-inhibition curve. Low readings indicate inhibition by little substance, high ones a need for much substance. Take `O=C(O)/C=C/c1ccc(O)c(O)c1` [caffeic acid]: the midpoint of inhibition, the IC50, lay at 40.6 mM.
